Compound activity from PubChem BioAssay.
PGC1a acetyl inh – inhibitors of PGC1a acetylation signal, primary screen, cell-based, U2OS, AlphaScreen, inhibitor mode; AlphaScreen anti-acetyl-lysine; with virally co-expressed GCN5 acetyltransferase; inhibition, % at 15.6 µM; 0.17% of 350,000 active; AID 651687, 2012;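 active means every replicate shows inhibition of at least 40%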;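 further: 0% = neutral control wells and 100% = positive control wells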
FGF22 binding-1 – binders of human FGF22 protein, primary screen, FGF22 synaptogenesis inhibitor project, biophysical, thermal shift, single point. Fibroblast growth factor 22 (Homo sapiens), Q9HCT0. recombinant FGF22 thermal shift, SYPRO orange fluorescence; percent of sucrose octasulfate shift, DMSO zero. activity (Tm shift, normalised), % at 9.99 µM. 1.5% of 340,000 active. AID 651658, 2012;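 active means mean Tm shift, scaled 0 neutral to 100 positive control, at about 1.3% or above, every replicate too, limit read from the data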
Target sequence (Q9HCT0 whole entry, looked up): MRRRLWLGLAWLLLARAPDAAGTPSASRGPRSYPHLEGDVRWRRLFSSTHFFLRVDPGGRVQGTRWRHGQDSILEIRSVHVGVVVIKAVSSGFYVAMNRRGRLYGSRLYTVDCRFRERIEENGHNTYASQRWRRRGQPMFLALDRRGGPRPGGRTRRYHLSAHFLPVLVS
FN deposition inh – inhibitors of fibronectin matrix deposition, primary screen, AH1F cells, Alexa488-fibronectin fluorescence, plate reader | AH1F fibroblasts, overnight | AID 743247, 2014 | 0.086% of 350,000 active | inhibition, % at 12.6 µM;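 active means mean inhibition across replicates of 30% or more, regardless of how many single replicates reach that level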;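 further: positive control wells lacked labelled fibronectin entirely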
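Measured by – fluorescence 485/525 nm · System – AH1F fibroblast monolayer, labelled fibronectin deposition · Amount – 10000 cells per well · Buffer or medium – serum-reduced DMEM (2% serum) · Doses – single dose, pinned · Also added – fluorescent fibronectin at 24 nM final · Schedule – 1 h cell attachment, overnight exposure to compound and label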
EWS-Fli block – EWS/Fli-driven NR0B1 reporter inhibitors, primary screen, A673 cells, NR0B1 luciferase, luminescence, MLPCN library; 0.67% of 350,000 active; viability-normalised; inhibition, % at 12.6 µM;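 active means mean inhibition of at least 50% after viability correction, with every replicate also passing that limit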;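 further: firefly luciferase signal divided by Alamar Blue viability fluorescence both relative to DMSO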
Env fusion inh – inhibitors of HIV-1 Env-driven cell-cell fusion, primary screen, HeLa-JRFL effector, CEM21 target cells, luciferase; inhibition, % at 12.3 µM; 1.1% of 360,000 active; AID 651610, 2012;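 active means mean replicate inhibition score of at least 50 and every replicate individually at or above 50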;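 further: 0% = plate neutral controls and 100% = maraviroc near 300 nM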
PAX8 inh HTS – inhibitors of PAX8-driven TPO luciferase reporter, primary screen, RMG-I cells, single concentration. SteadyGlo, 24 h. inhibition, % at 12.6 µM. 1.2% of 360,000 active. AID 652154, 2013;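 active means mean replicate inhibition at least 60% with every replicate also reaching 60%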;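 further: luciferase light reporting Pax8 driven TPO promoter activity; plate controls were median of neutral control wells for no effect and mitoxantrone controls for full effect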
FGF22 binding-2 – binders of human FGF22 protein, dose response, FGF22 synaptogenesis inhibitor project, biophysical, thermal shift, cherry-pick retest; shares compounds with FGF22 binding-1; recombinant FGF22 thermal shift, SYPRO orange fluorescence; 2% of 1,000 active; thermal shift activity, °C (ΔTm) at 38 µM;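 active means fitted rise in melting shift crosses a set limit at or below the top valid dose tested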
FGF22 TSA – binders of human FGF22 protein, dose response, FGF22 synaptogenesis inhibitor project, biophysical, thermal shift, dry powder | shares compounds with FGF22 binding-1 | Thermal shift assay, SYPRO orange, melting temperature shift | Tm shift (activity), % at 38 µM | 50 tested, under 10 active;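 active means compounds whose fitted dose curve of melting temperature shift rises past a set threshold within the tested doses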
SYPRO no-protein – compound-only thermal shift signal without protein, dose response, artefact control for FGF22 binder project, biochemical, cherry-picked samples, RT-PCR instrument. AID 743019, 2013. AC50, µM (highest dose often 38 µM). 2% of 1,000 active. shares compounds with FGF22 binding-1. compound-only SYPRO orange thermal shift counter-screen, no protein;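 active means rising signal whose fitted curve reaches the 0.54 level within the top valid dose, showing a melting point, actives reach about 13 µM in these data; inactive means the rest, including activity in the opposite direction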; further: value is where the raw curve crosses a fixed level and not half-maximal
Starred values were filed as active, the others as inactive; i = inactive; . = no result shown; ! = repeats disagree; [ ] = remark or other dose. An excerpt weighted towards active compounds, which were near 3.1% of everything screened.

SMILES	PGC1a acetyl inh	FGF22 binding-1	FN deposition inh	EWS-Fli block	Env fusion inh	PAX8 inh HTS	FGF22 binding-2	SYPRO no-protein	others
NC(=O)c1nsc(C(=O)N(c2ccc(F)cc2)C(C(=O)NCC2CCCO2)c2c[nH]c3ccccc23)c1N (stereo unspecified)	2	0	0	-5	13	-4	.	.
COc1ccc2c3c(n(C)c2c1)[C@H](CO)N(C(=O)Nc1ccc(F)cc1)CC31CN(S(=O)(=O)c2cccc(F)c2)C1	-1	.	.	-7	.	.	.	.
O=C(CCc1ccc(O)cc1)c1c(O)cc(O)cc1O	.	2.8*	-3	-5	-103	11	0.51	2.9µM*
C[C@H]1CN([C@@H](C)CO)C(=O)c2cc(C#Cc3ccccc3F)cnc2O[C@H]1CN(C)S(=O)(=O)c1ccccc1	0	1.7*	4	19	.	20	0.086[42 µM]	i
C[C@H]1CN([C@@H](C)CO)C(=O)c2cc(NS(=O)(=O)c3cn(C)cn3)ccc2O[C@@H]1CN(C)CC1CC1	-10	0	.	-10	3[16.7 µM]	-8	.	.
C[C@@H]1CN([C@@H](C)CO)C(=O)c2cc(NS(=O)(=O)c3cccs3)ccc2O[C@@H]1CN(C)S(C)(=O)=O	12	0	.	-96	.	.	.	.
Nc1n[nH]c(=S)n1/N=C1/C(=O)Nc2ccccc21	15	1.8*	.	4	3	24	0.05	i
CC(C)CN1C(=O)c2ccc(C(=O)Nc3ccccc3C(=O)O)cc2C1=O	-1	0	-5	-8	-12	-90	.	.
C[C@@H]1CCCCO[C@H](CN(C)S(=O)(=O)c2cn(C)cn2)[C@@H](C)CN([C@@H](C)CO)C(=O)c2cc(NC(=O)Nc3ccc(F)cc3)ccc2O1	-8	.	-1	3	-8[16.7 µM]	-13	.	.
N#Cc1ccc(NC(=O)Nc2cccc(C#N)c2)cc1	.	1.9*	-1	-1	46	1	.	6.4µM*
COc1ccc(C(=O)N2C[C@H]3[C@@H](c4ccccc42)[C@@H](CO)N3C(=O)c2ccc(F)cc2)cc1	7	1.8*	.	1	.	-17	0.061[42 µM]	i
C[C@@H]1CN([C@@H](C)CO)S(=O)(=O)c2ccc(C#CC(C)(C)O)cc2O[C@@H]1CN(C)Cc1ccc(-c2ccccc2)cc1	-22	-1	6	30	36[16.7 µM]	.	.	.
Cc1ccc(S(=O)(=O)Nc2ccc3c(c2)C(=O)N([C@H](C)CO)C[C@H](C)[C@H](CN(C)Cc2ccc(Cl)c(Cl)c2)OCCCC[C@@H](C)O3)cc1	-11	.	-18	-19	-10[16.7 µM]	45	.	.
O=C(Cc1c[nH]c2ccccc12)N1CCN(S(=O)(=O)c2cccc(Cl)c2Cl)CC1	-19	2.9*	2	23	.	31	-0.22	i
Cc1ccc(S(=O)(=O)N(C)C[C@H]2Oc3ccc(NC(=O)C4CCCCC4)cc3CC(=O)N([C@H](C)CO)C[C@H]2C)cc1	1	0	.	-1	15[16.7 µM]	.	.	.
COc1ccc(NC(=O)N[C@H]2CC[C@@H](CCn3cc(-c4ccc(OC)cc4)nn3)O[C@@H]2CO)cc1	-7	1.3*	-14	2	-4[16.7 µM]	3	0.11[42 µM]	i
CO[C@H]1CN(C)C(=O)c2cc(NS(=O)(=O)c3cn(C)cn3)ccc2OC[C@H](C)N(C)C[C@@H]1C	-7	.	-21	0	7[16.7 µM]	6	.	.
O=C(Nc1cccc(F)c1)N1C[C@H]2[C@@H](c3ccccc31)[C@@H](CO)N2C(=O)c1cccnc1	-2	1	-2	-13	.	-3	.	.
O=C(Cc1ccccn1)NCC[C@H]1CC[C@@H](NC(=O)Nc2ccccc2)[C@H](CO)O1	-1	0	.	-11	-3[16.7 µM]	-6	.	.
COc1ccc(S(=O)(=O)Nc2ccc3c(c2)C(=O)N([C@H](C)CO)C[C@H](C)[C@H](CN(C)CC2CC2)OCCCC[C@H](C)O3)cc1	-11	1.4*	.	0	-2[16.7 µM]	-1	0.018	i
Cc1cccc(NC(=O)c2ccc(-c3ccccc3[N+](=O)[O-])o2)c1	-4	1.6*	.	-29	-5	-29	0.2	i
Cc1ccc(CCNc2ncnc(Cl)c2N)cc1	-23	1.7*	1	-15	4	-22	-0.12	i
C[C@@H]1CN([C@@H](C)CO)C(=O)c2cc(-c3ccc(F)cc3)cnc2O[C@H]1CN(C)C(=O)NC1CCCC1	-7	0	3	0	-5[16.7 µM]	-9	.	.
COc1cccc(NC(=O)N2C[C@H](O)COC[C@@H]3O[C@@H](CC(=O)NC4CCC4)CC[C@H]32)c1	1	1.4*	-5	4	.	0	-0.12	i
CCNC(=O)N1CCN(c2ccc(N3CCN(Cc4ccccc4)[C@@H](C)C3)c(C)c2)[C@@H](C)C1	.	-1	-8	7	-11	-1	.	.
O=C(CN1C(=O)NC(Cc2c[nH]c3ccccc23)C1=O)Nc1ccc(Br)cc1F (stereo unspecified)	10	2.3*	-3	13	9	12	-0.21	i
C[C@@H]1CCCCO[C@@H](CN(C)Cc2ccc(C(=O)O)cc2)[C@@H](C)CN([C@H](C)CO)C(=O)c2cc(NC(=O)c3ccccc3)ccc2O1	-2	0	1	-6	14[16.7 µM]	10	.	.
CN(c1ccccc1)S(=O)(=O)c1ccc(NC(=O)c2ccccc2)cc1	.	.	3	.	9	-18	.	.
CCCC#Cc1cnc2c(c1)C(=O)N([C@@H](C)CO)C[C@@H](C)[C@@H](CN(C)C(=O)C1CCCCC1)O2	-3	.	.	-3	11[16.7 µM]	.	.	.
O=C(C[C@H]1CC[C@H](NC(=O)c2ccccc2)[C@@H](CO)O1)Nc1ccc(-c2ccccc2)cc1	5	0	-29	-19	4[16.7 µM]	5	.	.
